# Article PMC7233462 (Cell reports, 2019)
# pKd: −log10 of the molar value.
# Tests used:
# PpKAI2-like C [1] = molecular target: T1, PpKAI2-like C (Physcomitrium patens, UniProt A9SKF7); assay type: biochemical, Physcomitrella patens; conditions: 1 μM PpKAI2-like C, 1 mM substrate, 3 h, room temperature
# PpKAI2-like D [2] = experiment: Differential scanning fluorimetry; assay type: binding, Physcomitrella patens
# PpKAI2-like D [3] = assay type: biochemical, Physcomitrella patens; conditions: 1 μM PpKAI2-like D, 1 mM substrate, 3 h, room temperature
# PpKAI2-like C [4] = molecular target: T1, PpKAI2-like C; experiment: Differential scanning fluorimetry; assay type: binding, Physcomitrella patens
# PpKAI2-like E [5] = experiment: Mass spectrometry of protein for D ring modification; assay type: biochemical, Physcomitrella patens; conditions: PpKAI2-like E incubated with ligand
# PpKAI2-like C [6] = molecular target: T1, PpKAI2-like C; experiment: as above; assay type: biochemical, Physcomitrella patens; conditions: PpKAI2-like C incubated with ligand
# PpKAI2-like D [7] = experiment: as above; assay type: biochemical, Physcomitrella patens; conditions: PpKAI2-like D incubated with ligand
# PpKAI2-like E [8] = experiment: Differential scanning fluorimetry; assay type: binding, Physcomitrella patens
# PpKAI2-like E [9] = assay type: biochemical, Physcomitrella patens; conditions: 1 μM PpKAI2-like E, 1 mM substrate, 3 h, room temperature
# PpKAI2-like H [10] = molecular target: T2, PpKAI2-like H (Physcomitrium patens, UniProt A9SG07); experiment: Differential scanning fluorimetry; assay type: binding, Physcomitrella patens; conditions: PpKAI2-like H wild-type
# PpKAI2-like D [11] = experiment: Fluorescence-based equilibrium microdialysis, KAR1 binding; design: species or system Physcomitrella patens
# PpKAI2-like H [12] = molecular target: T2, PpKAI2-like H; experiment: as above; design: species or system Physcomitrella patens
# PpKAI2-like L = experiment: as above; design: species or system Physcomitrella patens
# PpKAI2-like C [13] = molecular target: T1, PpKAI2-like C; experiment: as above; design: species or system Physcomitrella patens
# PpKAI2-like K = experiment: as above; design: species or system Physcomitrella patens
# AtKAI2 = conditions: read-out: published affinity, ref Guo et al., 2013; cited from earlier work
# [14] = tested on: PpKAI2-like E SDIDSM166TDIHDE; experiment: Fluorescence-based equilibrium microdialysis, KAR1 binding; design: species or system Physcomitrella patens; conditions: loop-swap PpKAI2-like E SDIDSM166TDIHDE
# [15] = tested on: PpKAI2-like H TDIHDE167SDIDSM; experiment: as above; design: species or system Physcomitrella patens; conditions: loop-swap PpKAI2-like H TDIHDE167SDIDSM
# [16] = tested on: Physcomitrella caulonema growth; conditions: ref Hoffmann et al., 2014; cited from earlier work
# PpKAI2-like E [17] = experiment: Fluorescence-based equilibrium microdialysis, KAR1 binding; design: species or system Physcomitrella patens
# PpKAI2-like B = experiment: as above; design: species or system Physcomitrella patens
# [18] = tested on: PpKAI2-like H TDIHDE167SDIDSM; experiment: Differential scanning fluorimetry; assay type: binding, Physcomitrella patens; conditions: loop-swap PpKAI2-like H TDIHDE167SDIDSM
# [19] = tested on: PpKAI2-like E SDIDSM166TDIHDE; experiment: Differential scanning fluorimetry; assay type: binding, Physcomitrella patens; conditions: loop-swap PpKAI2-like E SDIDSM166TDIHDE
# DAD2 = conditions: Petunia paralog DAD2; ref Hamiaux et al., 2012; cited from earlier work
# PpKAI2-like E S166A = molecular target: T3, PpKAI2-like E S166A (Physcomitrium patens, UniProt A9ST85, S166A); experiment: Isothermal titration calorimetry of; assay type: binding, Physcomitrella patens
# T3 sequence (A9ST85 1-270 S166A): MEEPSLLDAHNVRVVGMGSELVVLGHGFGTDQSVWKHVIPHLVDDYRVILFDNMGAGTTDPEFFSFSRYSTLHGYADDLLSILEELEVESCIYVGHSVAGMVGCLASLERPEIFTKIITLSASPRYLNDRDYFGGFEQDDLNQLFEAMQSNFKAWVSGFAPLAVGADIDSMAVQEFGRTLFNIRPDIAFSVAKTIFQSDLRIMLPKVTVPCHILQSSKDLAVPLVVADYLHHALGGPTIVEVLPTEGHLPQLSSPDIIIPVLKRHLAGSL
# In short: (§1)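 GST-fused protein (wild-type or point mutant) was expressed in E. coli BL21-CodonPlus-RIL, HRV3-cleaved on glutathione resin, then size-excluded in 20 mM Tris-HCl, 30 mM NaCl, 1 mM TCEP, pH 7.7. Protein at 1800 μM was titrated into 40 μM racemic GR24 over 20 injections spaced 240 s apart. Data were fitted to a one-site binding model.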
# D14 = conditions: Arabidopsis D14; ref Zhao et al., 2013; cited from earlier work
# [20] = molecular target: PpKAI2-like E S166D S170D; experiment: Isothermal titration calorimetry of; assay type: binding, Physcomitrella patens; conditions: ITC
# In short: as §1
molecule,measurement,setting,value
(+)-5-deoxystrigol,degradation of intact substrate mass,PpKAI2-like C [1],did not observe any effect
same,change of protein melting point (DSF),PpKAI2-like D [2],unable to detect a change in melting points
same,degradation of intact substrate mass,PpKAI2-like D [3],did not observe any effect
same,change of protein melting point (DSF),PpKAI2-like C [4],unable to detect a change in melting points
same,D ring modification of active site histidine,PpKAI2-like E [5],unable to detect the modification
same,D ring modification of active site histidine,PpKAI2-like C [6],unable to detect the modification
same,D ring modification of active site histidine,PpKAI2-like D [7],unable to detect the modification
same,change of protein melting point (DSF),PpKAI2-like E [8],unable to detect a change in melting points
same,degradation of intact substrate mass,PpKAI2-like E [9],did not observe any effect
(+)-4-deoxyorobanchol,change of protein melting point (DSF),PpKAI2-like D [2],unable to detect a change in melting points
same,change of protein melting point (DSF),PpKAI2-like C [4],unable to detect a change in melting points
same,change of protein melting point (DSF),PpKAI2-like E [8],unable to detect a change in melting points
(−)-4-deoxyorobanchol,change of protein melting point (DSF),PpKAI2-like D [2],unable to detect a change in melting points
same,change of protein melting point (DSF),PpKAI2-like C [4],unable to detect a change in melting points
same,change of protein melting point (DSF),PpKAI2-like E [8],unable to detect a change in melting points
CC1=CC(O/C=C(C)\C=C\C2=C(C)CCCC2(C)C)OC1=O (racemic) [rac-carlactone],change of protein melting point (DSF),PpKAI2-like D [2],unable to detect any interaction
same,change of protein melting point (DSF),PpKAI2-like C [4],unable to detect any interaction
same,binding / interaction (DSF),PpKAI2-like H [10],unable to detect any interaction
same,change of protein melting point (DSF),PpKAI2-like E [8],unable to detect any interaction
Cc1c2ccocc-2oc1=O [KAR1],KAR1 binding,PpKAI2-like D [11],unable to detect KAR1 binding
same,pKd,PpKAI2-like H [12],5.17
same,pKd,PpKAI2-like L,5.28
same,KAR1 binding,PpKAI2-like C [13],unable to detect KAR1 binding
same,pKd,PpKAI2-like K,5.11
same,pKd,AtKAI2,5.05
same,KAR1 binding,[14],weak binding
same,KAR1 binding,[15],lost KAR1 binding ability
same,effect on Physcomitrella caulonema growth,[16],not found any effect
same,KAR1 binding,PpKAI2-like E [17],unable to detect KAR1 binding
same,KAR1 binding,PpKAI2-like B,do not bind
(−)-5-deoxystrigol,degradation of intact substrate mass,PpKAI2-like C [1],loss of intact (−)-5-deoxystrigol mass
same,affinity (DSF),[18],weak affinity
same,change of protein melting point (DSF),PpKAI2-like D [2],absolute preference
same,affinity (DSF),[19],reduced compared to wild-type
same,degradation of intact substrate mass,PpKAI2-like D [3],loss of intact (−)-5-deoxystrigol mass
same,change of protein melting point (DSF),PpKAI2-like C [4],absolute preference
same,binding / interaction (DSF),PpKAI2-like H [10],no binding observed
same,D ring modification of active site histidine,PpKAI2-like E [5],96 Da mass of the D ring to be attached to the active site histidines
same,D ring modification of active site histidine,PpKAI2-like C [6],96 Da mass of the D ring to be attached to the active site histidines
same,D ring modification of active site histidine,PpKAI2-like D [7],96 Da mass of the D ring to be attached to the active site histidines
same,change of protein melting point (DSF),PpKAI2-like E [8],absolute preference
same,degradation of intact substrate mass,PpKAI2-like E [9],loss of intact (−)-5-deoxystrigol mass
CC1=CC(O/C=C2/C(=O)OC3c4ccccc4CC23)OC1=O (racemic) [(±)-GR24],turnover rate,DAD2,3 (±)-GR24 molecules/hr
same,pKd,PpKAI2-like E S166A,4.09
same,affinity (DSF),[18],weak affinity
same,change of protein melting point (DSF),PpKAI2-like D [2],destabilization
same,affinity (DSF),[19],reduced compared to wild-type
same,change of protein melting point (DSF),PpKAI2-like C [4],destabilization
same,turnover rate,D14,1 (±)-GR24 molecule/3 min
same,binding / interaction (DSF),PpKAI2-like H [10],no binding observed
same,change of protein melting point (DSF),PpKAI2-like E [8],strongest shift of the protein melting point
same,binding of (±)-GR24,[20],unable to detect binding
